Measurements from ChEMBL document CHEMBL3862019, “Synthesis of novel ethyl 2,4-disubstituted 8-(trifluoromethyl)pyrido[2',3':3,4]pyrazolo[1,5-a]pyrimidine-9-carboxylate derivatives as promising anticancer agents” (Bioorg Med Chem Lett, 2016).
The source made the active and inactive calls. The calls are words filed in the database; no cut-off is given here.

Key:
[1] = Cytotoxicity against human PC3 cells assessed as cell growth inhibition by MTT assay; format: functional, cell-based; details: PC-3
Procedure, shortened: (§1)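 IC50 values were read from dose–response curves for compounds that gave above 60% inhibition in the initial test. HUVEC (ATCC CRL-1730) served as the normal cell line.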

[2] = system: PC-3; experiment: Selectivity index, ratio of IC50 for HUVEC to IC50 for human PC3 cells
Procedure, shortened: (§2)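 SI is the IC50 in normal HUVEC divided by the IC50 of the same compound in the cancer cell line.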

[3] = Cytotoxicity against human HeLa cells assessed as cell growth inhibition by MTT assay; format: functional, cell-based; procedure, shortened: as §1
[4] = system: HeLa; experiment: Selectivity index, ratio of IC50 for HUVEC to IC50 for human HeLa cells; procedure, shortened: as §2
[5] = Cytotoxicity against human MDA-MB-231 cells assessed as cell growth inhibition by MTT assay; format: functional, cell-based; procedure, shortened: as §1
[6] = Selectivity index, ratio of IC50 for HUVEC to IC50 for human MDA-MB-231 cells; procedure, shortened: as §2
[7] = Cytotoxicity against human HepG2 cells assessed as cell growth inhibition by MTT assay; format: functional, cell-based; procedure, shortened: as §1
[8] = system: HepG2; experiment: Selectivity index, ratio of IC50 for HUVEC to IC50 for human HepG2 cells; procedure, shortened: as §2
[9] = Cytotoxicity against HUVEC assessed as cell growth inhibition by MTT assay; format: toxicity, cell-based; details: human; procedure, shortened: as §1
[10] = Cytotoxicity against HUVEC assessed as cell growth inhibition up to 100 uM by MTT assay; format: toxicity, cell-based; details: human
[11] = target: T1, DNA topoisomerase 1 (Homo sapiens) (UniProt P11387); experiment: Inhibition of human DNA TOP1 assessed as suppression of supercoiled plasmid HOT1 relaxation at 10 to 20 uM preincubated with enzyme followed by substrate addition measured after 30 mins by ethidium bromide dye-based agarose gel electrophoresis
T1 sequence (whole entry): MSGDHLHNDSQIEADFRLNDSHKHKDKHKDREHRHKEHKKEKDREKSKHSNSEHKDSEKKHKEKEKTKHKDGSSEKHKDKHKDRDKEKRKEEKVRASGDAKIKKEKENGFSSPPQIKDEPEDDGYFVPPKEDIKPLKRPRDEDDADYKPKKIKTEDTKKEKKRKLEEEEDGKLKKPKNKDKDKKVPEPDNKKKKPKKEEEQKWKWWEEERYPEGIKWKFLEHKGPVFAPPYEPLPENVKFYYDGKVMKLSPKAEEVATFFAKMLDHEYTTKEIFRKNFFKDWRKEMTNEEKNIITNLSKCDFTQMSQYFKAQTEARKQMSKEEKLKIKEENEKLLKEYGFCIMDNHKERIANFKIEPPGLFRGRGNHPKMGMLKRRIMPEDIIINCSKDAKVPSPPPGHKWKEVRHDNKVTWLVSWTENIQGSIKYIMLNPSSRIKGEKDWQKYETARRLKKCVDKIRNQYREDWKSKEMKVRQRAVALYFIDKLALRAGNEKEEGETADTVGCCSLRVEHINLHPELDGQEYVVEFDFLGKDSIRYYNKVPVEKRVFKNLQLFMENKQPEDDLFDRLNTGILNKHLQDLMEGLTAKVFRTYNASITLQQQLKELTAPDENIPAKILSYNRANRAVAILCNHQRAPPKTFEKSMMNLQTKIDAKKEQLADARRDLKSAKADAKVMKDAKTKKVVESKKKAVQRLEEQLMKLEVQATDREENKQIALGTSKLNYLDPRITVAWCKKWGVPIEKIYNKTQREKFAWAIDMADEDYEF
Procedure, shortened: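 Supercoiled plasmid pHOT1 was incubated with human topoisomerase I, with compound or camptothecin control at 10 and 20. Relaxation was resolved on a 1% agarose gel run with ethidium bromide, alongside supercoiled and relaxed DNA marker lanes.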

In the case of `O=c1[nH]cc(F)c(=O)[nH]1` [FLUOROURACIL], the IC50 [1] is reported as 1.8 µM, the “Ratio IC50” value [2] is reported as 44.22 and the IC50 [3] is reported as 1.6 µM. The “Ratio IC50” value [4] was 49.75, the IC50 [5] was 1.9 µM and the “Ratio IC50” value [6] was 41.89. For the same compound, the IC50 [7] was 1.8 µM, the “Ratio IC50” value [8] was 44.22 and the IC50 [9] was 79.6 µM.

In the case of `CCOC(=O)c1cc2c(nc1C(F)(F)F)nn1c(CC)cc(CC)nc21`, the Activity [10] is reported as “Non-Toxic”.

With `CCOC(=O)c1cc2c(nc1C(F)(F)F)nn1c(-c3ccc(Cl)cc3)cc(-c3ccccc3)nc21` the Activity [9] was “Non-Toxic”.

With `CCOC(=O)c1cc2c(nc1C(F)(F)F)nn1c(-c3ccccc3)cc(C)nc21` the IC50 [3] was 29.8 µM, the “Ratio IC50” value [4] was 3.05 and the IC50 [5] was 28.6 µM. The “Ratio IC50” value [6] was 3.18 and the IC50 [9] was 91.1 µM.

With `CCOC(=O)c1cc2c(nc1C(F)(F)F)nn1c(-c3ccc(F)cc3)cc(-c3cccs3)nc21` the IC50 [1] was 15.1 µM, the “Ratio IC50” value [2] was 5.68 and the IC50 [3] was 15.3 µM. For the same compound, the “Ratio IC50” value [4] was 5.61, the IC50 [5] was 17.1 µM and the “Ratio IC50” value [6] was 5.02. The IC50 [7] was 16.8 µM, the “Ratio IC50” value [8] was 5.11 and the IC50 [9] was 85.9 µM.

In the case of `CCOC(=O)c1cc2c(nc1C(F)(F)F)nn1c(C)cc(C)nc21`, the IC50 [1] is reported as 22.1 µM, the “Ratio IC50” value [2] is reported as 4.48 and the IC50 [3] is reported as 18.2 µM. The “Ratio IC50” value [4] was 5.45, the IC50 [5] was 20.1 µM and the “Ratio IC50” value [6] was 4.93. The IC50 [7] was 21.2 µM, the “Ratio IC50” value [8] was 4.67 and the IC50 [9] was 99.2 µM.

In the case of `CCOC(=O)c1cc2c(nc1C(F)(F)F)nn1c(-c3ccc(OC(F)(F)F)cc3)cc(-c3cccs3)nc21`, the IC50 [1] is reported as 11.9 µM, the “Ratio IC50” value [2] is reported as 7.55 and the IC50 [3] is reported as 16.1 µM. For the same compound, the “Ratio IC50” value [4] was 5.58, the IC50 [5] was 17.2 µM and the “Ratio IC50” value [6] was 5.22. The IC50 [7] was 12.6 µM, the “Ratio IC50” value [8] was 7.13 and the IC50 [9] was 89.9 µM.

For `CCOC(=O)c1cc2c(nc1C(F)(F)F)nn1c(-c3ccc(F)cc3)cc(-c3ccc(OC)cc3)nc21`, the IC50 [1] was 15.9 µM, the “Ratio IC50” value [2] was 5.43 and the IC50 [3] was 15.8 µM. For the same compound, the “Ratio IC50” value [4] was 5.46, the IC50 [5] was 17.2 µM and the “Ratio IC50” value [6] was 5.02. The IC50 [7] was 16.1 µM, the “Ratio IC50” value [8] was 5.36 and the IC50 [9] was 86.4 µM.

For `CCOC(=O)c1cc2c(nc1C(F)(F)F)nn1c(-c3ccccc3C)cc(-c3cccs3)nc21`, the Activity [9] was “Non-Toxic”.

In the case of `CCOC(=O)c1cc2c(nc1C(F)(F)F)nn1ccc(C)nc21`, the IC50 [1] is reported as 11.4 µM, the “Ratio IC50” value [2] is reported as 8.17 and the IC50 [3] is reported as 10.6 µM. For the same compound, the “Ratio IC50” value [4] was 8.79, the IC50 [5] was 12.1 µM and the “Ratio IC50” value [6] was 7.7. The IC50 [7] was 11.8 µM, the “Ratio IC50” value [8] was 7.89 and the IC50 [9] was 93.2 µM. For the same compound, the inhibition [11] was “Active”.

For `CCOC(=O)c1cc2c(nc1C(F)(F)F)nn1c(-c3ccc([N+](=O)[O-])cc3)cc(-c3ccccc3)nc21`, the IC50 [1] was 16.3 µM, the “Ratio IC50” value [2] was 5.57 and the IC50 [3] was 18.2 µM. For the same compound, the “Ratio IC50” value [4] was 4.98, the IC50 [5] was 12.2 µM and the “Ratio IC50” value [6] was 7.44. For the same compound, the IC50 [7] was 14.2 µM, the “Ratio IC50” value [8] was 6.39 and the IC50 [9] was 90.8 µM.

For `CCOC(=O)c1cc2c(nc1C(F)(F)F)nn1c(-c3ccc(OC)cc3)cc(-c3ccccc3)nc21`, the Activity [9] was “Non-Toxic”.

In the case of `CCOC(=O)c1cc2c(nc1C(F)(F)F)nn1c(C(F)(F)F)cc(C)nc21`, the IC50 [3] is reported as 25.6 µM, the “Ratio IC50” value [4] is reported as 3.44 and the IC50 [5] is reported as 24.3 µM. The “Ratio IC50” value [6] was 3.62 and the IC50 [9] was 88.2 µM.

With `CCOC(=O)c1cc2c(nc1C(F)(F)F)nn1c(-c3ccc(OC)cc3)cc(-c3ccc(OC)cc3)nc21` the Activity [9] was “Non-Toxic”.

In the case of `CCOC(=O)c1cc2c(nc1C(F)(F)F)nn1c(-c3c(F)cc(OC)cc3F)cc(-c3cccs3)nc21`, the IC50 [1] is reported as 22.8 µM, the “Ratio IC50” value [2] is reported as 4.07 and the IC50 [3] is reported as 20.4 µM. For the same compound, the “Ratio IC50” value [4] was 4.54, the IC50 [5] was 21.1 µM and the “Ratio IC50” value [6] was 4.39. For the same compound, the IC50 [7] was 23.5 µM, the “Ratio IC50” value [8] was 3.94 and the IC50 [9] was 92.8 µM.

In the case of `CCOC(=O)c1cc2c(nc1C(F)(F)F)nn1c(-c3ccc[nH]3)cc(-c3ccccc3)nc21`, the IC50 [1] is reported as 12.1 µM, the “Ratio IC50” value [2] is reported as 7.86 and the IC50 [3] is reported as 13.1 µM. For the same compound, the “Ratio IC50” value [4] was 7.26, the IC50 [5] was 10.3 µM and the “Ratio IC50” value [6] was 9.24. The IC50 [7] was 14.8 µM, the “Ratio IC50” value [8] was 6.43 and the IC50 [9] was 95.2 µM. The inhibition [11] was “Active”.
